Measurements as given in ChEMBL document CHEMBL1250448, “Inhibitor hijacking of Akt activation” (Nat Chem Biol, 2009).

Tests used:
[1] = molecular target: Proto-oncogene tyrosine-protein kinase Src (Homo sapiens) (UniProt P12931); test: Inhibition of SRC at 1 uM in presence of 10 uM ATP by Select Screen kinase assay relative to untreated control
Summary of the method: (§1)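 Commercial SelectScreen profiling panel of 220 purified kinases. Each kinase was tested at a single inhibitor concentration of 1 μM, and activity was expressed as percent inhibition.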

[2] = molecular target: Fibroblast growth factor receptor 3 (Homo sapiens) (UniProt P22607); test: Inhibition of FGFR3 at 1 uM in presence of 10 uM ATP by Select Screen kinase assay relative to untreated control
Sequence of Fibroblast growth factor receptor 3 (Homo sapiens) (P22607 23-806 limits assumed): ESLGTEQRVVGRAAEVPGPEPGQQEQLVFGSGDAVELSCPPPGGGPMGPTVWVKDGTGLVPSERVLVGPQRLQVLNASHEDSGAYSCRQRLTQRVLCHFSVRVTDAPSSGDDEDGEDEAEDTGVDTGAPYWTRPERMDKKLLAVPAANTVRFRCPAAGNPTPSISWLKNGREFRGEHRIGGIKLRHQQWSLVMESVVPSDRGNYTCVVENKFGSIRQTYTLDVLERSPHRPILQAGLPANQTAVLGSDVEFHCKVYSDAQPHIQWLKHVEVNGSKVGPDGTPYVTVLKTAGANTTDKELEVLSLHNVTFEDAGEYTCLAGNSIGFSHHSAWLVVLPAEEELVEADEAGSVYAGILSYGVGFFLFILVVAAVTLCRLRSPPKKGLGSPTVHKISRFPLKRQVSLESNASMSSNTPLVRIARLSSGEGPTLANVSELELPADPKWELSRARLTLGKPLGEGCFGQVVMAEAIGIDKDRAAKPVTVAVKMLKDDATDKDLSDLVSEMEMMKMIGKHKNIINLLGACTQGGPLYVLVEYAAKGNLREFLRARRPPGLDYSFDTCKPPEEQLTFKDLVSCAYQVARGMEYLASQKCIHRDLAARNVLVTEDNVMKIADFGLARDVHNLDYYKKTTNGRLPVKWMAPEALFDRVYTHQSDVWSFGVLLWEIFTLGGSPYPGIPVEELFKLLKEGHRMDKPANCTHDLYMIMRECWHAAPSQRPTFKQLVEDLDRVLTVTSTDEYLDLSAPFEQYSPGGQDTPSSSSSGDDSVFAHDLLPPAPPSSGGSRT
Summary of the method: (§2)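 Single-concentration profiling at 1 μM against a panel of 220 purified kinases, run as an outsourced SelectScreen kinase profiling service. Activity is expressed as percent inhibition.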

[3] = molecular target: NT-3 growth factor receptor (Homo sapiens) (UniProt Q16288); test: Inhibition of NTRK3 at 1 uM in presence of 10 uM ATP by Select Screen kinase assay relative to untreated control; summary of the method: as §1
[4] = molecular target: Protein kinase C gamma type (Homo sapiens) (UniProt P05129); test: Inhibition of PKCG at 1 uM in presence of 10 uM ATP by Select Screen kinase assay relative to untreated control; summary of the method: as §1
[5] = molecular target: SRSF protein kinase 1 (Homo sapiens) (UniProt Q96SB4); test: Inhibition of SRPK1 at 1 uM in presence of 100 uM ATP by Select Screen kinase assay relative to untreated control; summary of the method: as §1
[6] = molecular target: T1, Cytoplasmic tyrosine-protein kinase BMX (Homo sapiens) (UniProt P51813); test: Inhibition of BMX at 1 uM in presence of 10 uM ATP by Select Screen kinase assay relative to untreated control
T1 sequence (whole entry): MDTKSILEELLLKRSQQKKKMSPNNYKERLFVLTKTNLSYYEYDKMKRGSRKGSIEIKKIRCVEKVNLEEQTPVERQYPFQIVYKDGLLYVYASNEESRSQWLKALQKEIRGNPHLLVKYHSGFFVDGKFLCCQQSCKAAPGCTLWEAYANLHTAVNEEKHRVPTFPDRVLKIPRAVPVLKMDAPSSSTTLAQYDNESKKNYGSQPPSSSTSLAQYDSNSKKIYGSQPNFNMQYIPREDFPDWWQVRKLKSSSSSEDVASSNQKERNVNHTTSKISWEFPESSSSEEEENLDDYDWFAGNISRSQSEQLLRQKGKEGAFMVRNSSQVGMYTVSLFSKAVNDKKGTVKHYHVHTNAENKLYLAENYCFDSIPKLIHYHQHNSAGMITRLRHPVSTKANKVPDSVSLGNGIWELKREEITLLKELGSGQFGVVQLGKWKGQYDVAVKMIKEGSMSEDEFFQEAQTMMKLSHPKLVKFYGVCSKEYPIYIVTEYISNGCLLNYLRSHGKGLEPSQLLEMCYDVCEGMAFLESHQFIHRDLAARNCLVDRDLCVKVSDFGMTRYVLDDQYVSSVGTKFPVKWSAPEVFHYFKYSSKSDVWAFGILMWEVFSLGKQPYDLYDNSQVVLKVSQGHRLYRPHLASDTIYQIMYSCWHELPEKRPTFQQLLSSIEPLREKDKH
Summary of the method: (§3)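 Single-point screen at 1 μM against a panel of 220 purified kinases, run by Invitrogen staff as a SelectScreen profiling service. Read-out is percent inhibition of kinase activity.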

[7] = molecular target: Leukocyte tyrosine kinase receptor (Homo sapiens) (UniProt P29376); test: Inhibition of LTK at 1 uM in presence of 10 uM ATP by Select Screen kinase assay relative to untreated control; summary of the method: as §2
Sequence of Leukocyte tyrosine kinase receptor (Homo sapiens) (P29376 whole entry, canonical isoform): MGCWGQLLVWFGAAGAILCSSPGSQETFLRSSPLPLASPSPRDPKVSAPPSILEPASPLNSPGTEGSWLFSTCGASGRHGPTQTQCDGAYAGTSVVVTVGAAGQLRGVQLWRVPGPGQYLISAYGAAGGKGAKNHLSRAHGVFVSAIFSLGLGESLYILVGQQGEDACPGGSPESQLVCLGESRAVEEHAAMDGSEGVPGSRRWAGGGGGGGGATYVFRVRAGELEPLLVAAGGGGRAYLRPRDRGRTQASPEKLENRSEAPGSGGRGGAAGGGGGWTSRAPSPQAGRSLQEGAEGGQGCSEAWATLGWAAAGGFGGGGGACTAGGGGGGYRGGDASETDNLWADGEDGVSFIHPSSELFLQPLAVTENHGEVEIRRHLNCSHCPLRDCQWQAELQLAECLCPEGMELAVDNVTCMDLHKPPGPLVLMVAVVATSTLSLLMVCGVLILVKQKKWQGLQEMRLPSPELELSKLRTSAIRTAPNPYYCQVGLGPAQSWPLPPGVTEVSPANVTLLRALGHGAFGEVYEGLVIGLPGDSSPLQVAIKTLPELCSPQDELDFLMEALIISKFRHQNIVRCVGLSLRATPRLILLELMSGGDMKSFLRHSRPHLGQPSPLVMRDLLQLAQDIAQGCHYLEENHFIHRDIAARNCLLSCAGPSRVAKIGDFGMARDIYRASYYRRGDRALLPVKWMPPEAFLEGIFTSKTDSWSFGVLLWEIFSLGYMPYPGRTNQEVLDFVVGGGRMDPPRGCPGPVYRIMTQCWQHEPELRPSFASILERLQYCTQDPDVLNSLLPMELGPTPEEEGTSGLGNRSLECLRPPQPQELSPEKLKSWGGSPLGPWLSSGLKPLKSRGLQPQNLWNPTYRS

[8] = molecular target: Casein kinase I isoform gamma-2 (Homo sapiens) (UniProt P78368); test: Inhibition of CSNK1G2 at 1 uM in presence of 10 uM ATP by Select Screen kinase assay relative to untreated control; summary of the method: as §3
[9] = molecular target: Fibroblast growth factor receptor 2 (Homo sapiens) (UniProt P21802); test: Inhibition of FGFR2 at 1 uM in presence of 10 uM ATP by Select Screen kinase assay relative to untreated control; summary of the method: as §2
Sequence of Fibroblast growth factor receptor 2 (Homo sapiens) (P21802 22-821 limits assumed): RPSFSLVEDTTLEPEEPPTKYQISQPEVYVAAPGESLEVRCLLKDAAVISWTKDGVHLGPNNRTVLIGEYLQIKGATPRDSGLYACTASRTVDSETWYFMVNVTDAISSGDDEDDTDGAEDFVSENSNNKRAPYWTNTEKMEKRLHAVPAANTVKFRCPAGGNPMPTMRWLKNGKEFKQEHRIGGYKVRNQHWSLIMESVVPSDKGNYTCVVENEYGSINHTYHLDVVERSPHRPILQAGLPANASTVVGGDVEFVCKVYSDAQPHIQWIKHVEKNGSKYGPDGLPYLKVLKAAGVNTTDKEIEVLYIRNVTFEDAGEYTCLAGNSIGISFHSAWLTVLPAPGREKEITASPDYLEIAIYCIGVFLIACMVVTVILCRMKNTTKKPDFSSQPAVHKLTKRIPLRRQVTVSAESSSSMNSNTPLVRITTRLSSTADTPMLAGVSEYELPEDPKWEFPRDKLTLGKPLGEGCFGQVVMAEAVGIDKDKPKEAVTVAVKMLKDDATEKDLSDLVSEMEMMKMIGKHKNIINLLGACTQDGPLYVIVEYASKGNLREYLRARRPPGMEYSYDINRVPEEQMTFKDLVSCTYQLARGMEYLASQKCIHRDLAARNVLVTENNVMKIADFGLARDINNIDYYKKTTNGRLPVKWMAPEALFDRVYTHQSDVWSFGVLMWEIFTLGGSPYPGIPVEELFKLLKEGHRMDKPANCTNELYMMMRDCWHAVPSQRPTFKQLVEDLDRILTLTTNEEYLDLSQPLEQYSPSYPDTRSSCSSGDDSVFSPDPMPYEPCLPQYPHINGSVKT

[10] = molecular target: Myosin light chain kinase 2, skeletal/cardiac muscle (Homo sapiens) (UniProt Q9H1R3); test: Inhibition of MYLK2 at 1 uM in presence of 100 uM ATP by Select Screen kinase assay relative to untreated control; summary of the method: as §2
Sequence of Myosin light chain kinase 2, skeletal/cardiac muscle (Homo sapiens) (Q9H1R3 whole entry): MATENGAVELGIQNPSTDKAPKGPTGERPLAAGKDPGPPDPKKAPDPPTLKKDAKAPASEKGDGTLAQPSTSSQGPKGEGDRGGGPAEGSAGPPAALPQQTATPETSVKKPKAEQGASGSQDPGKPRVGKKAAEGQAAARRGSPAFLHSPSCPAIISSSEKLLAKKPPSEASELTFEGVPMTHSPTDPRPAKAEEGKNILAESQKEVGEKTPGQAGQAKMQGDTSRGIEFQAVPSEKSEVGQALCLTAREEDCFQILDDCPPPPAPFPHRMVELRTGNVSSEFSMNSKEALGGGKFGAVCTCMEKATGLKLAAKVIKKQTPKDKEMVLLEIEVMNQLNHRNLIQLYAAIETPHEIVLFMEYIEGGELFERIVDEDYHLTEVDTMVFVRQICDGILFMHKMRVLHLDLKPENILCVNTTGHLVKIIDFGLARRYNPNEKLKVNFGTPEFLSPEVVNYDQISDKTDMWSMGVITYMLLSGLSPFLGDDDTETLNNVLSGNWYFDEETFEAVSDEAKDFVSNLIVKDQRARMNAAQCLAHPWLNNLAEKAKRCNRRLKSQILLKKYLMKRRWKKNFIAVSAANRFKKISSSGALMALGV

[11] = molecular target: AMP-activated protein kinase (AMPK) alpha-1/beta-1/gamma-1 (Homo sapiens) (UniProt P54619+Q9Y478+Q13131); test: Inhibition of AMPK A1/B1/G1 at 1 uM in presence of 10 uM ATP by Select Screen kinase assay relative to untreated control; assay type: protein-complex assay; summary of the method: as §3
[12] = molecular target: Serine/threonine-protein kinase B-raf (Homo sapiens) (UniProt P15056); test: Inhibition of BRAF at 1 uM in presence of 100 uM ATP by Select Screen kinase assay relative to untreated control; summary of the method: as §3
[13] = molecular target: RAC-alpha serine/threonine-protein kinase (Homo sapiens, UniProt P31749); test: Inhibition of AKT1 at 1 uM in presence of 10 uM ATP by Select Screen kinase assay relative to untreated control; summary of the method: as §3
Sequence of RAC-alpha serine/threonine-protein kinase (P31749 whole entry): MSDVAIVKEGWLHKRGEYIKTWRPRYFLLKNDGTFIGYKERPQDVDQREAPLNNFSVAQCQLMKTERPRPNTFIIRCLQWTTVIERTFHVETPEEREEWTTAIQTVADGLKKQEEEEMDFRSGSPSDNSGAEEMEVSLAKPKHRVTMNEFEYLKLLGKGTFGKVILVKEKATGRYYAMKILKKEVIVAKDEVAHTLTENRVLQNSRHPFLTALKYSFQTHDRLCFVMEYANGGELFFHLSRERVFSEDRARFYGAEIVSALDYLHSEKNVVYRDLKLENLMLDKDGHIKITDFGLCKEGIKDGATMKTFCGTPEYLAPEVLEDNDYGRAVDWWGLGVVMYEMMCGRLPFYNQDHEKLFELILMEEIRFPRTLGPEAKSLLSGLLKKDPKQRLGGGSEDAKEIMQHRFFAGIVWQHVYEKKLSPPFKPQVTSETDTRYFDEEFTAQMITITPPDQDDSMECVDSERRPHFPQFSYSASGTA

[14] = molecular target: Ribosomal protein S6 kinase alpha-5 (Homo sapiens) (UniProt O75582); test: Inhibition of RPS6KA5 at 1 uM in presence of 10 uM ATP by Select Screen kinase assay relative to untreated control; summary of the method: as §1
Sequence of Ribosomal protein S6 kinase alpha-5 (Homo sapiens) (O75582 whole entry, looked up): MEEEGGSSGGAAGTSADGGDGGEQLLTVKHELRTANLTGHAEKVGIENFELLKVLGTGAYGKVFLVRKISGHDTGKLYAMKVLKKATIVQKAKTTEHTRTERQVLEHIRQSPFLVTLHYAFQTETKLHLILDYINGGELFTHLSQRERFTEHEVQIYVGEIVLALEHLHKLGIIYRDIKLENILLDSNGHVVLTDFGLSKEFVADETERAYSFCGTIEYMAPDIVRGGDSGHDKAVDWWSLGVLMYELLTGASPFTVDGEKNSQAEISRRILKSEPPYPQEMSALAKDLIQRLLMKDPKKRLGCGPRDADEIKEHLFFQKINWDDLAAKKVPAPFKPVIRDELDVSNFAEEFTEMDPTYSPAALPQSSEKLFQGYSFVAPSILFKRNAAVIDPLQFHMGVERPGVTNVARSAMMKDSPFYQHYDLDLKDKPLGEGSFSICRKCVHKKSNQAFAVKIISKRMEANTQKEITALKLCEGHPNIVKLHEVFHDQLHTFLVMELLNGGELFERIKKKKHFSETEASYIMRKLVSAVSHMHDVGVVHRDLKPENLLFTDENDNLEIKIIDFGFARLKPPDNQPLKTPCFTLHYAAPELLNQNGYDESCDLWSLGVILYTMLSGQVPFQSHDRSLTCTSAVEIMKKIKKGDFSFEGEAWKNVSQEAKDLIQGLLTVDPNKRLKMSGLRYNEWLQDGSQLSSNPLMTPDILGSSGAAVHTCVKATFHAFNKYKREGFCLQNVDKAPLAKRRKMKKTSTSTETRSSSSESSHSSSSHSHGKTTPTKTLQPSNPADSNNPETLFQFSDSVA

[15] = system: Fibroblast growth factor receptor 3 (Homo sapiens), P22607 [K650E]; test: Inhibition of FGFR3 K650E mutant at 1 uM in presence of 10 uM ATP by Select Screen kinase assay relative to untreated control; summary of the method: as §2
[16] = molecular target: Tyrosine-protein kinase Srms (Homo sapiens) (UniProt Q9H3Y6); test: Inhibition of SRMS at 1 uM in presence of 10 uM ATP by Select Screen kinase assay relative to untreated control; summary of the method: as §1
[17] = molecular target: T2, Serine/threonine-protein kinase Sgk3 (Homo sapiens) (UniProt Q96BR1); test: Inhibition of SGKL at 1 uM in presence of 10 uM ATP by Select Screen kinase assay relative to untreated control; summary of the method: as §1
T2 sequence (whole entry): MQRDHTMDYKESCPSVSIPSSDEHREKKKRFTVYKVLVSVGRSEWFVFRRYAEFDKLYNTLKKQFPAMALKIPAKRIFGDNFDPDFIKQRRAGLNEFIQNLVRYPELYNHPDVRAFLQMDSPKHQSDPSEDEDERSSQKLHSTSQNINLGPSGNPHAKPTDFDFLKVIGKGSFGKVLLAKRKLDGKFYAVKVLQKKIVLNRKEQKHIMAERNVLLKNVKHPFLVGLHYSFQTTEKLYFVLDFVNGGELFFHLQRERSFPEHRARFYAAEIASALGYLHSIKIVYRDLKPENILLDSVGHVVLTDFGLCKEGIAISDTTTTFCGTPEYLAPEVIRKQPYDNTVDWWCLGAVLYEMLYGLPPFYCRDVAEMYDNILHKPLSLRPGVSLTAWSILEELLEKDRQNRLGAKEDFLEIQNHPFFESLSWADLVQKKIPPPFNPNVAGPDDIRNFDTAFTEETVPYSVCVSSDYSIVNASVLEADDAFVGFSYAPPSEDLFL

[18] = molecular target: Casein kinase I isoform gamma-3 (Homo sapiens) (UniProt Q9Y6M4); test: Inhibition of CSNK1G3 at 1 uM in presence of 10 uM ATP by Select Screen kinase assay relative to untreated control; summary of the method: as §3

| inhibition [1] [%] | inhibition [2] [%] | inhibition [3] [%] | inhibition [4] [%] | inhibition [5] [%] | inhibition [6] [%] | inhibition [7] [%] | inhibition [8] [%] | inhibition [9] [%] | inhibition [10] [%] | inhibition [11] [%] | inhibition [12] [%] | inhibition [13] [%] | inhibition [14] [%] | inhibition [15] [%] | inhibition [16] [%] | inhibition [17] [%] | inhibition [18] [%] | SMILES |
| --- | --- | --- | --- | --- | --- | --- | --- | --- | --- | --- | --- | --- | --- | --- | --- | --- | --- | --- |
| 10 | 23 | 37 | 28 | 12 | 18 | 7 | 12 | 12 | 12 | 42 | 17 | 16 | 83 | 12 | 7 | 17 | 8 | COc1ccccc1N1CCN(c2ncnc3[nH]nc(Br)c23)CC1 |
| 27 | 43 | 80 | 58 | 12 | 39 | 5 | 15 | 51 | 25 | 89 | 38 | 7 | 18 | 38 | 10 | 12 | 14 | O=C(NCCCNc1nc(Nc2cccc(NC(=O)N3CCCC3)c2)ncc1I)c1cccs1 |

| SMILES | inhibition [1] [%] | inhibition [2] [%] | inhibition [3] [%] | inhibition [4] [%] | inhibition [5] [%] | inhibition [6] [%] | inhibition [7] [%] | inhibition [8] [%] | inhibition [9] [%] | inhibition [10] [%] | inhibition [11] [%] | inhibition [12] [%] | inhibition [13] [%] | inhibition [14] [%] | inhibition [15] [%] | inhibition [16] [%] | inhibition [17] [%] | inhibition [18] [%] |
| --- | --- | --- | --- | --- | --- | --- | --- | --- | --- | --- | --- | --- | --- | --- | --- | --- | --- | --- |
| Cc1n[nH]c2ccc(-c3cncc(OC[C@@H](N)Cc4c[nH]c5ccccc45)c3)cc12 | 11 | -1 | 28 | 108 | 27 | -2 | 35 | 81 | 3 | 22 | 57 | 72 | 100 | 102 | 8 | -1 | 78 | 57 |
